For one data set, the system named is Plasmodium falciparum. Description: Antiplasmodial activity against chloroquine-sensitive Plasmodium falciparum NF54 by lactate dehydrogenase assay. Format: functional, organism-based. The method in brief:
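Dose-response format against chloroquine-susceptible NF54 parasites, with lactate dehydrogenase activity as the parasite-viability marker.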

The nature of data set [1]: Cytotoxicity against mouse C3H10T1/2 cells assessed as effect on cell viability at 10 uM relative to control. Format: cell-based, C3H 10T1/2. As to conditions: read-out: Activity. A digest of the protocol: (§1)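 Single-concentration primary screen at 10 µM in an osteoblast differentiation assay for Hedgehog signalling inhibition, with cell viability monitored alongside. Hits were defined as at least 50% inhibition of signalling with <20% impact on cell viability.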

Data set [2] in a line: Inhibition of Hedgehog signaling pathway in mouse C3H10T1/2 cells assessed as reduction in osteoblast differentiation measured after 96 hrs by alkaline phosphatase CDP-star substrate based luminescence assay. The class given is cell-based. As to conditions: C3H 10T1/2, 96 h.
The next data set concerns C3H 10T1/2. Briefly: Inhibition of Hedgehog signaling pathway in mouse C3H10T1/2 cells assessed as reduction in osteoblast differentiation at 10 uM measured after 96 hrs by alkaline phosphatase CDP-star substrate based luminescence assay relative to control. The class given is cell-based. A digest of the protocol: as §1

Structures are written as SMILES. Active and inactive are the calls of the source.

In general, IC50 refers to the concentration at which inhibition is half-maximal. A lower IC50 goes with greater potency. `CN1C2CC(S(C)(=O)=O)C1C1CN(c3ccccn3)CC1C2O` (centres undefined): in the data set with Plasmodium falciparum, it took 5.4 µM to reach half-maximal inhibition (IC50). In other words, the single-digit micromolar range.
One may read the EC50 as the concentration giving half of the maximal effect. As a reminder, the inhibition is the percentage by which the read-out fell short of the control. As to `CS(=O)(=O)C1CC2c3c(c4ccccc4n3S(C)(=O)=O)CC1N2Cc1ccccc1` (centres undefined), the viability at 10 µM in data set [1] is under 20%. The EC50 in data set [2] turned out to be 4.4 µM. Further, the inhibition in the data set with C3H 10T1/2 is over 50%.
In the case of `CN1C2CC(S(=O)(=O)N(C)C)C1Cc1cccnc12` (centres undefined), the outcome with Plasmodium falciparum was Active.
Regarding `CS(=O)(=O)C1CC2c3ncccc3CC1N2Cc1ccccc1` (centres undefined), the outcome with Plasmodium falciparum was Active.
For the compound `CS(=O)(=O)C1CC2c3c(c4ccccc4n3CC#N)CC1N2Cc1ccccc1` (centres undefined), the viability at 10 µM in data set [1] is under 20%. The concentration for a half-maximal effect (EC50) in data set [2] was 4.2 µM. Further, in the data set on C3H 10T1/2, the inhibition was over 50%.
In the data set on Plasmodium falciparum, `CN(Cc1ccc(OC(F)(F)F)cc1)C1CCC2C(S(C)(=O)=O)CC1N2C` (centres undefined) gave an IC50 of 5.7 µM.
As for `CN1C2CC(S(C)(=O)=O)C1Cc1c(-c3ccccc3)ccnc12` (centres undefined), the outcome in the data set on Plasmodium falciparum was Active.
As to `CN1C2CC(S(C)(=O)=O)C1Cc1cccnc12` (centres undefined), the result in the data set on Plasmodium falciparum was Active.
In the data set on Plasmodium falciparum, `CS(=O)(=O)C1CC2C(=O)c3n[nH]c(C(=O)O)c3C1N2Cc1ccccc1` (centres undefined) came in with an IC50 of 5.4 µM.
Same read-out and setting: for `CN1C2CC(S(C)(=O)=O)C1C(c1ccc(F)cc1)CC2OCc1ccc(C#N)cc1` (centres undefined) the value was 5.5 µM.

Values taken from ChEMBL document CHEMBL4627349, “Synthesis and evaluation of the performance of a small molecule library based on diverse tropane-related scaffolds” (Bioorg Med Chem, 2020).
